Ecoli rRNA inh – inhibits bacterial ribosomal RNA function over humanized ribosomes; AID 720706; GFP signal change (wild-type ribosome), % (test concentration not listed); E. coli WT GFP vs humanized-ribosome RFP mutants, fluorescence, 24 h; active compounds read low; DMSO median 0, no signal -100; 1.6% of 350,000 active;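 active = significant combined selectivity score with lowered wild-type GFP, culture density cut under 30%, mutant RFP and density less affected; inactive = any of these conditions unmet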
PfHsp90 set2 – inhibits growth of yeast expressing Plasmodium falciparum Hsp90; S. cerevisiae expressing PfHsp90, BacTiter-Glo ATP, 48 h; yeast lacking PDR1 and PDR3 efflux regulators; inhibition, % at 9.4 µM; 0.32% of 310,000 active;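 active = every replicate shows inhibition above about 80%, whatever the replicate mean, limit read from the data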;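 note: 0% = DMSO neutral controls and 100% = 20 µM radicicol positive controls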
MLL AF4-AF9 inh – MLL-AF4/AF9 protein interaction inhibition | AlphaScreen, biotin-AF4 peptide binding to FLAG-AF9 | 0.47% of 350,000 active | P42568 | inhibition, % at 10 µM;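 active = every replicate reaching a set inhibition limit, whatever the replicate mean, cut at about 25% in these data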;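 note: 0% = plate neutral control median and 100% = total signal loss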
Target sequence (P42568 whole entry, looked up): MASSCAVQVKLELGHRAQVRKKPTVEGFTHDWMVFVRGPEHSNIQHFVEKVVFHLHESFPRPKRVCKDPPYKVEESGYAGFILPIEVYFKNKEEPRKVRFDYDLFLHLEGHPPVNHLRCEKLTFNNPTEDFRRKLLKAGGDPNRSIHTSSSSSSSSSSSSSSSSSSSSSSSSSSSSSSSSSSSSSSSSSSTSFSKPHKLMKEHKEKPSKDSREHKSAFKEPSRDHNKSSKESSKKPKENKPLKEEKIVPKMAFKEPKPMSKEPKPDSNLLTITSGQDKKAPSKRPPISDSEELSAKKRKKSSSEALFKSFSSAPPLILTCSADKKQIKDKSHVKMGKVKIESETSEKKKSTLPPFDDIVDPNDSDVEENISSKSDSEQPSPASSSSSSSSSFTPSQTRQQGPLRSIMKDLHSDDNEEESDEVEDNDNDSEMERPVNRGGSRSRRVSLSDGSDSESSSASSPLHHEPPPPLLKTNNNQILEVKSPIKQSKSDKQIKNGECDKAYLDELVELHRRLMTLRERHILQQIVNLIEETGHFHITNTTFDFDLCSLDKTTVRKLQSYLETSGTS
DENV2 CPE rescue – protects cells from dengue virus 2 cytopathic effect | DENV2-infected cells, cytopathic effect rescue, plate reader | CPE inhibition, % at 9.99 µM | 1.7% of 350,000 active; in the data active = CPE inhibition above about 20%, passing the limit was not always enough; tested in BHK-21 cells;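 note: 0% = median of neutral control wells and 100% = median of positive control wells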
S100A4 inh HTS – blocks human S100A4 binding to myosin IIA peptide. P26447. S100A4/TAMRA-MyoIIA peptide fluorescence polarization. inhibition, % at 10.7 µM. 0.14% of 360,000 active;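 active = mean inhibition of at least 70% across replicates, with every replicate also reaching that level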
Target sequence (P26447 whole entry, looked up): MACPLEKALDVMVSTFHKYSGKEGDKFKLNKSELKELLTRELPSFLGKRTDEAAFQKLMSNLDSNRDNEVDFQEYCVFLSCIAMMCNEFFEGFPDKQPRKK
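Test system – S100A4 monomer (human) · Compound – single-point compound testing · Schedule – 5 min incubation before reading · Probe or stimulus – TAMRA-labelled myosin IIA heavy-chain peptide probe, 5 nM · Benchmarks – neutral control DMSO, positive control TFP · Medium – Calcium-containing HEPES buffer, pH 7.2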
Cneo AK release – causes C. neoformans cell lysis; adenylate kinase release luminescence, 4 h; normalised: neutral wells 0, clomiphene wells 100; lysis activity, % at 15 µM; 0.2% of 360,000 active;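 active = mean lysis activity across replicates of at least 80%, whatever share of replicates individually reach that level; inactive = mean lysis activity below 80%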
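Test system: log-phase Cryptococcus neoformans yeast cells; Quantity: yeast cell density of 5 × 10^6 cells/mL; Buffer or medium: YPD; Doses: single compound concentration per well; Timing: 4 h at 37 °C static, read 1 h later; Measured by: AK luminescence; Read-out basis: lysis from increased AK signal; Control set: Clomiphene as positive control.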
An asterisk follows results filed as active; ? = inconclusive; nt = no result shown; ! = not active in a repeat. The list is not random: actives were taken first. Their share in the collection is about 3.2%.

SMILES | Ecoli rRNA inh | PfHsp90 set2 | MLL AF4-AF9 inh | DENV2 CPE rescue | S100A4 inh HTS | Cneo AK release
CC(=O)c1cnc(SCc2ccc(Cl)cc2)nc1C | -28* | 15 | -3 | -1 | 2 | nt
CCN(CC(=O)NC(=O)NCc1ccccc1)Cc1ccccc1 | -23* | -20 | -2 | 1 | 1 | -2
O=C(Nc1cccc(Cl)c1)Nc1sccc1-c1nc2ccccc2s1 | nt | 2 | 5 | 63* | -4 | 2
C=CCn1c(O)c(C2=c3ccccc3=NC2=O)c2ccccc21 | 8 | 110* | 2 | -2 | -1 | 0
CNC[C@@H]1Oc2c(NS(=O)(=O)c3ccc(OC)cc3)cccc2C(=O)N([C@H](C)CO)C[C@@H]1C | 3 | nt | -4 | -4 | -1 | -1
CCC(=O)N1[C@@H]2c3ccc(C4=CCCC4)c(=O)n3C[C@H]1[C@H](CO)[C@H]2C(=O)N[C@H](C)c1ccccc1 | -2 | nt | 1 | ? | 9 | 1
Cc1csc2c(N3CCN(C(=S)Nc4ccc(C(F)(F)F)cc4)CC3)ncnc12 | -32* | -5 | 3 | -1 | 4 | -3
Cc1ccc(NC(=O)CSCc2ccc(F)cc2)cc1 | nt | 15 | nt | nt | nt | nt
C[C@@H]1CN([C@H](C)CO)C(=O)c2cccc(NS(=O)(=O)c3cn(C)cn3)c2O[C@H]1CN(C)C | 1 | nt | -2 | -3 | 3 | 2
CC(=O)N[C@@H]1CC[C@@H](CC(=O)NCc2ccc(Cl)cc2)O[C@H]1CO | 1 | nt | -11 | ? | -23 | 1
O=C(C1=C[C@@H](C2CC2)C[C@@H](OCc2ccc(CO)cc2)O1)N1CCOCC1 | 9 | 9 | -1 | 33*! | -29 | -2
Cc1nc2c(-c3ccccc3)c[nH]n2c(=O)c1Cc1ccccc1 | -20* | -43 | 2 | 4 | -9 | -2
Cc1ccccc1-c1cc(C(=O)NCc2cccs2)nn1CC1CC(c2cccc([N+](=O)[O-])c2)=NO1 (configuration not stated) | 8 | -2 | 7 | -7 | -5 | -4
CC1CC(C)CN(C(=O)c2ccc(-c3ccc([N+](=O)[O-])cc3)o2)C1 (configuration not stated) | -21* | 9 | 7 | -3 | 3 | 4
COc1ccc(-c2oc3ccccc3c(=O)c2OCC(=O)O)cc1 | -12 | -12 | -3 | 1 | 2 | nt
COc1ccc(NC(=O)N2CC(=O)N3[C@H](CO)[C@H](c4ccc(-c5ccccc5)cc4)[C@@H]3C2)cc1 | 1 | nt | 1 | 15 | -6 | nt
CC(=O)OCC(=O)[C@@]1(O)CC[C@H]2[C@@H]3CCC4=CC(=O)CC[C@]4(C)[C@H]3[C@@H](O)C[C@@]21C | 5 | 4 | -4 | 3 | -1 | -1
COc1ccc(NC(=O)Nc2ccc3c(c2)C(=O)N([C@@H](C)CO)C[C@@H](C)[C@H](CN(C)Cc2ccc(C(=O)O)cc2)OCCCC[C@H](C)O3)cc1 | 0 | nt | 0 | 2 | 5 | 2
C=CCn1c(C)cc(C(=O)CSc2nnc(NC(C)C)s2)c1C | nt | 10 | nt | nt | nt | -2
CCOC(=O)[C@@H]1[C@H]2COc3ccc(Br)cc3[C@@H]2N2C(=O)N(c3cccc(F)c3)C(=O)[C@@]12C | 3 | -3 | -3 | 93* | -3 | 5
Cc1cccc(OCCNc2cc(N3CCN(C)CC3)ccc2[N+](=O)[O-])c1 | nt | 35 | nt | nt | nt | -1
COc1ccc(CN(C)C(=O)C23CC4CC(CC(Cl)(C4)C2)C3)c(OC)c1OC | -29* | -52 | 2 | -6 | 7 | -1
C[C@H]1CN([C@@H](C)CO)C(=O)c2ccccc2-c2ccccc2CO[C@H]1CN(C)S(=O)(=O)c1ccc(C#N)cc1 | -2 | nt | -2 | nt | 2 | 48
C[C@H](CO)N1C[C@H](C)[C@@H](CN(C)C(=O)Nc2ccc(C(F)(F)F)cc2)Oc2ncc(C#C[C@@H](C)O)cc2C1=O | -4 | nt | 1 | -1 | -1 | -2
O=C1NC(=S)SC1=Cc1ccc(Cl)cc1 | nt | nt | -1 | 22* | -3 | -4
SMILES | Ecoli rRNA inh | PfHsp90 set2 | MLL AF4-AF9 inh | DENV2 CPE rescue | S100A4 inh HTS | Cneo AK release
COc1cc(/C=N/NS(=O)(=O)c2ccc3ccccc3c2)ccc1OCc1ccc(C(=O)O)cc1 | -23* | 18 | -7 | 10 | 3 | -7
COc1ccc(C(=O)NNC(=O)c2ccncc2)cc1 | nt | -2 | nt | nt | nt | 11
O=S(=O)(c1ccccc1)N1CCCCN2[C@H](CO)[C@H](c3ccc(C#Cc4cccnc4)cc3)[C@@H]2C1 | -8 | nt | -6 | 15 | -4 | -1
CC(C)NC(=O)N1[C@@H](CO)[C@@H](c2ccccc2)C12CN(Cc1ccccc1)C2 | -1 | nt | 3 | 28* | -5 | nt
CC(C)NC(=O)N(C)C[C@H]1OCCCC[C@H](C)Oc2ccc(NC(=O)Nc3ccc(F)cc3)cc2C(=O)N([C@@H](C)CO)C[C@H]1C | 1 | nt | -5 | 56* | 2 | -6
N#Cc1ccc(-c2ccc(C3[C@@H]4CN(Cc5ccccc5F)C[C@H]3N4)cc2)cc1 (some centres not stated) | -60 | nt | -1 | -2 | -1 | nt
CC(C)N1CCC2(CC1)N=C(c1ccc3c(c1)OCO3)CC(c1cc(Cl)ccc1O)N2 (configuration not stated) | nt | 120* | nt | nt | nt | nt
CO[C@H]1CN(C)C(=O)c2cc(NC(=O)C3CCC3)ccc2OC[C@H](C)N(C)C[C@@H]1C | 3 | nt | -2 | 73* | 0 | -1
CCC(=O)N1C[C@@H](O)COC[C@H]2O[C@H](CC(=O)N3CCCCC3)CC[C@@H]21 | 5 | nt | -3 | 4 | -2 | 0
CN=c1scc(-c2ccco2)n1/N=C/c1ccc(O)c(O)c1 | -12 | 14 | 26* | -4 | -2 | nt
C[C@@H]1CCCCO[C@@H](CN(C)S(=O)(=O)c2ccc(F)cc2)[C@H](C)CN([C@H](C)CO)C(=O)c2cc(NC(=O)Nc3ccc4c(c3)OCO4)ccc2O1 | 2 | nt | 2 | 24* | -2 | -14

Bioassay records as filed in PubChem.
